Measured values taken from ChEMBL document CHEMBL1130122, “Synthesis, biological evaluation, and structure-activity relationships of 3-acylindole-2-carboxylic acids as inhibitors of the cytosolic phospholipase A2” (J Med Chem, 1997).

Legend:
Bos taurus = species: Bos taurus; assay: The cell lytic potency at a compound concentration of 33 uM in bovine platelets was determined; format: functional
In short: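 Turbidimetric lysis assay in bovine platelets. ETYA, then compound or DMSO solvent, then platelet suspension and CaCl2 at 37 °C. The suspension was diluted with PBS and absorbance read at 800 nm; lysis lowers absorbance. Platelets were stored at +4 °C and used within 36 h of isolation.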

[1] = target: T1, Cytosolic phospholipase A2 (Bos taurus, UniProt A4IFJ5); assay: Inhibitory activity against cPLA2 (cytosolic Phospholipase A2) by measuring the calcium ionophore A-23,187-induced arachidonic acid release from bovine platelets; format: functional
T1 sequence (A4IFJ5 whole entry): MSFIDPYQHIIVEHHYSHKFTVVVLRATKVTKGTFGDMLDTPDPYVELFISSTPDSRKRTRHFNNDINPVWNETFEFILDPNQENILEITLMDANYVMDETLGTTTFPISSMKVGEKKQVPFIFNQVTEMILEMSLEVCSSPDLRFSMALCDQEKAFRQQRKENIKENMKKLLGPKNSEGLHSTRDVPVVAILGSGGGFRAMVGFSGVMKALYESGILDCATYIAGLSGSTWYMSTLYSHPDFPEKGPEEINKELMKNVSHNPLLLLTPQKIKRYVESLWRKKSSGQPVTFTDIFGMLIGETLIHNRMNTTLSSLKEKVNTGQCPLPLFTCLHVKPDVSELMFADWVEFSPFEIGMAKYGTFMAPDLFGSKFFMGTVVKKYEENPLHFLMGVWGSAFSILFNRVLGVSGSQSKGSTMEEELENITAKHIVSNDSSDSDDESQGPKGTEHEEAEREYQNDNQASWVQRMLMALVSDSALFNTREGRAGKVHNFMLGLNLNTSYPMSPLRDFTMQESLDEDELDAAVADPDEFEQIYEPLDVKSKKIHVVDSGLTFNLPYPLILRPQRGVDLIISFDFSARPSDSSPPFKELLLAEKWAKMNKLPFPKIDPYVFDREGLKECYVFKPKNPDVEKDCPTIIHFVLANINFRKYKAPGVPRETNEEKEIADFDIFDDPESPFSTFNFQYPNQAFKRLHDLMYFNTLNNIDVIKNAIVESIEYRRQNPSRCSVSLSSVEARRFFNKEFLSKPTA
In short: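 Intact bovine platelets stimulated with calcium ionophore A23187 in the presence of ETYA, which blocks arachidonic acid metabolism. Compound or solvent control was added to ETYA, then platelet suspension and CaCl2 at 37 °C. Released arachidonic acid was measured by HPLC/UV. IC50 was read graphically as the mean of at least two independent experiments. Platelets were stored at +4 °C and used within 36 h of isolation.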

[2] = tested on: Cytosolic phospholipase A2 (Bos taurus); assay: Inhibitory activity against cPLA2 (cytosolic Phospholipase A2) by measuring the calcium ionophore A-23,187-induced arachidonic acid release from bovine platelets; Not active at highest conc tested 33 uM
[3] = tested on: Cytosolic phospholipase A2 (Bos taurus); assay: Inhibitory activity against cPLA2 (cytosolic Phospholipase A2) by measuring the calcium ionophore A-23,187-induced arachidonic acid release from bovine platelets at a compound conc of 33 uM

Row | SMILES | Lysis (Bos taurus) | IC50 [1] | IC50 [2] | inhibition [3]
1 | CCCCCCCCCCCCOc1ccc(C(=O)c2c(C(=O)O)n(C)c3ccccc23)cc1 | 19% | 7 µM | – | –
2 | CCCCCCCCCCCCCCCCCC(=O)c1c(C(=O)O)n(C)c2ccccc12 | 0% | 8 µM | – | –
3 | CCCCCCCCCCCCOc1ccccc1C(=O)c1c(C(=O)O)n(C)c2ccccc12 | 60% | – | – | –
4 | CCCCCCCCCCOc1cccc(CCC(=O)c2c(C(=O)O)n(C)c3ccccc23)c1 | 14% | 11 µM | – | –
5 | CCCCCCCCCCCC(=O)c1c(C(=O)O)n(CCOc2ccc(C(=O)O)cc2)c2ccccc12 | 0% | 0.5 µM | – | –
6 | CCCCCCCCCCCC(=O)c1c(C(=O)O)n(C)c2ccc(OC)cc12 | 0% | 8 µM | – | –
7 | CCCCCCCCCCCCCCCCCC(=O)c1c(C(=O)O)n(CCCCCCC)c2ccccc12 | 16% | > 10 µM | – | –
8 | CCCCCCCCCCCCCCCCCC(=O)c1c(C(=O)O)n(CCCCCCCCCCCC)c2ccccc12 | 0% | – | – | –
9 | CCCCCCCCCCOc1cccc(CC(=O)c2c(C(=O)O)n(C)c3ccccc23)c1 | 21% | 10 µM | – | –
10 | CCCCCCCCCCCC(=O)c1c(C(=O)O)n(CCOc2cccc(CC(=O)O)c2)c2ccccc12 | 0% | – | – | –
11 | CCCCCCCCCCCCCCCCCC(=O)c1c(C(=O)OCC)n(C)c2ccccc12 | 0% | – | Not Active | –
12 | CCCCCCCCCCCC(=O)c1c(C(=O)O)n(Cc2cccc(CCC(=O)O)c2)c2ccccc12 | 0% | 4.3 µM | – | –
13 | CCCCCCCCCCCCOc1cccc(C(=O)c2c(C(=O)O)n(C)c3ccccc23)c1 | 26% | 7 µM | – | –
14 | CCCCCCCCCCCCCCCCCC(=O)c1c(CCC(=O)O)[nH]c2ccccc12 | 0% | – | Not Active | –
15 | CCCCCCCCCCCC(=O)c1c(C(=O)O)n(CCCCCCCCC(=O)O)c2ccccc12 | 0% | 1.6 µM | – | –
16 | CCCCCCCCCCCCCCCCCC(=O)c1c(C(=O)O)[nH]c2ccccc12 | 0% | – | Not Active | –
17 | CCCCCCCCCCCC(=O)c1c(C(=O)O)n(C)c2ccccc12 | 0% | 8 µM | – | –
18 | CCCCCCCCCCCCCCCCCC(=O)c1c(CC(=O)O)n(C)c2ccccc12 | 0% | > 33 µM | – | –
19 | CCCCCCCCCCCCCCCCCC(=O)c1c(C(=O)O)n(CCCCCC)c2ccccc12 | 27% | 9 µM | – | –
20 | CCCCCCCCCCCC(=O)c1c(C(=O)O)n(CCOc2cccc(C(=O)O)c2)c2ccccc12 | 0% | 1.9 µM | – | –
21 | CCCCCCCCCCOc1ccccc1CC(=O)c1c(C(=O)O)n(C)c2ccccc12 | 37% | 7 µM | – | –
22 | CCCCCCCCCCCCCCCCCCc1c(C(=O)O)n(C)c2ccccc12 | 0% | – | Not Active | –
23 | CCCCCCCCCCCC(=O)c1c(C(=O)O)n(CCCCCCCC(=O)O)c2ccccc12 | 0% | 1.6 µM | – | –
24 | CCCCCCCCCCCC(=O)c1c(C(=O)O)n(CC(=O)O)c2ccccc12 | 0% | > 33 µM | – | 39%
25 | CCCCCCCCCCCCCCCCCC(=O)c1c(CCC(=O)O)n(C)c2ccccc12 | 0% | – | Not Active | –

Row | SMILES | Lysis (Bos taurus) | IC50 [1] | IC50 [2] | inhibition [3]
26 | CCCCCCCCCCCC(=O)c1c(C(=O)O)n(C)c2ccc([N+](=O)[O-])cc12 | 10% | 10 µM | – | –
27 | CCCCCCCCCCCCCCCCCC(=O)c1c(CC(=O)O)[nH]c2ccccc12 | 0% | – | Not Active | –
28 | CCCCCCCCCCCC(=O)c1c(C(=O)O)n(CCOc2ccc(CC(=O)O)cc2)c2ccccc12 | 0% | – | – | –
29 | CCCCCCCCCCOc1ccc(CC(=O)c2c(C(=O)O)n(C)c3ccccc23)cc1 | 38% | 7 µM | – | –
30 | CCCCC/C=C\C/C=C\C/C=C\C/C=C\CCCC(=O)C(F)(F)F [ARACHIDONYL TRIFLUOROMETHYLKETONE] | 31% | 11 µM | – | –
31 | CCCCCCCC(=O)c1c(C(=O)O)n(C)c2ccccc12 | 0% | > 33 µM | – | 30%
32 | CCCCCCCCCCCC(=O)c1c(C(=O)O)n(Cc2ccc(CCC(=O)O)cc2)c2ccccc12 | 0% | 4 µM | – | –
33 | CCCCCCCCCCOc1ccccc1CCC(=O)c1c(C(=O)O)n(C)c2ccccc12 | 34% | 34 µM | – | –
34 | CCCCCCCCCCCC(=O)c1c(C(=O)O)n(C)c2ccc(O)cc12 | 0% | 10 µM | – | –
35 | CCCCCCCCCCCC(=O)c1c(C(=O)O)n(C)c2ccc(F)cc12 | 0% | 11 µM | – | –
36 | CCCCCCCCCCCC(=O)c1c(C)c(C)n(C)c1C(=O)O | 0% | 11 µM | – | –
37 | CCCCCCCCCCCC(=O)c1c(C(=O)O)n(CCCCCC(=O)O)c2ccccc12 | 0% | 8 µM | – | –
38 | CCCCCCCCCCCCCCCCNC(=O)C1CCCN1 (configuration not stated) | 0% | 13 µM | – | –
39 | CCCCCCCCCCCC(=O)c1c(C(=O)O)n(CCCCCCC(=O)O)c2ccccc12 | 0% | 3 µM | – | –
40 | CCCCCCCCCCCCCCCCCC(=O)c1c(C(=O)O)n(CCCCCCCC)c2ccccc12 | 0% | – | – | –
41 | CCCCCCCCCCCC(=O)c1c(C(=O)O)n(C)c2cc(Cl)ccc12 | 26% | 9 µM | – | –
42 | CCCCCCCCCCCC(=O)c1c(C(=O)O)n(C)c2ccc(Cl)cc12 | 14% | 8 µM | – | –
43 | CCCCCCCCCC(=O)c1c(C(=O)O)n(C)c2ccccc12 | 0% | 18 µM | – | –
44 | CCCCCCCCCCCC(=O)c1c(C(=O)O)n(C)c2cccc(Cl)c12 | 50% | 9 µM | – | –
45 | CCCCCCCCCCCC(=O)c1c(C(=O)O)n(CCCCCCCCCCC(=O)O)c2ccccc12 | 0% | 1.4 µM | – | –
46 | CCCCCCCCCCCC(=O)c1c(C(=O)O)n(Cc2ccc(/C=C/C(=O)O)cc2)c2ccccc12 | 0% | 4.1 µM | – | –
47 | CCCCCCCCCCOc1ccc(CCC(=O)c2c(C(=O)O)n(C)c3ccccc23)cc1 | 0% | 10 µM | – | –
48 | CCCCCCCCCCCCCC(=O)c1c(C(=O)O)n(C)c2ccccc12 | 0% | 8 µM | – | –
49 | CCCCCCCCCCCCCCCCCC(=O)c1c(C(=O)O)n(CCCCCCCC(=O)O)c2ccccc12 | 69% | 1.4 µM | – | –
50 | CCCCCCCCCCCC(=O)c1c(C(=O)O)n(Cc2cccc(/C=C/C(=O)O)c2)c2ccccc12 | 0% | 5.3 µM | – | –
